The source of these data is ChEMBL document CHEMBL3526071, “Predicting phenolic acid absorption in Caco-2 cells: a theoretical permeability model and mechanistic study” (Drug Metab Dispos, 2012).

The nature of data set [1]: 1-Octanol-water distribution coefficient, log D of the compound at pH 7.4 by shake flask method. Format: physicochemical.
Data set [2] can be described thus: Efflux ratio of apparent permeability from basolateral to apical side over apical to basolateral side in human Caco2 cells at 500 uM after 1 hr by HPLC-DAD analysis. Format: ADME, cell-based. Particulars: Caco-2.
The nature of data set [3]: Apparent permeability across human Caco2 cells with low TEER resistance at 500 uM after 1 hr by HPLC-DAD analysis. Format: ADME, cell-based. The conditions noted are these: Caco-2. In outline: (§1)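 Caco-2 (passages 30–50) seeded at 6 × 10^4 cells/cm2 on 0.4-μm polycarbonate Transwell inserts and grown 21 days. Monolayer resistance varied by 15-min preincubation in HBSS pH 7.4 with 18 μM or 3.6 mM CaCl2. 500 μM compound added apically in HBSS at the same CaCl2. 1 h, 37°C, no stirring. TEER measured before and after, corrected for cell-free insert. Receiver quantified by HPLC-DAD. n = 3.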
On the technique in general: Caco-2 monolayers are a common model of the intestinal barrier.

A short description of data set [4]: Apparent permeability from apical to basolateral side in human Caco2 cells at 500 uM at pH 7.4 after 1 hr by HPLC-DAD analysis. Format: ADME, cell-based. The conditions noted are these: Caco-2, pH 7.4. In outline:
(§2)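 Differentiated Caco-2 monolayers after 21+ days on Transwells, equilibrated 15 min in HBSS with 1.8 mM CaCl2, pH 7.4. 500 μM compound (from DMSO stock) in the donor, apical or basal. Both sides pH 7.4. 1 h at 37°C, 5% CO2. Receiver measured by HPLC-DAD with recovery correction. Papp calculated from receiver amount over time versus initial donor amount. Mean ± S.D., n = 3.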

A short description of data set [5]: Apparent permeability from basolateral to apical side in human Caco2 cells at 500 uM at pH 7.4 after 1 hr by HPLC-DAD analysis. Format: ADME, cell-based. Particulars: Caco-2, pH 7.4. In short, it runs like this: as §2
Data set [6] can be described thus: Apparent permeability across human Caco2 cells with high TEER resistance at 500 uM after 1 hr by HPLC-DAD analysis. The class given is ADME, cell-based. Particulars: Caco-2. In outline:
as §1

Data set [7] in a line: 1-Octanol-water distribution coefficient, log D of the compound at pH 7.4. Format: physicochemical.
The nature of data set [8]: Oral bioavailability in human. The class given is ADME, organism-based. Particulars: in vivo.
Setting [9] is: 1-octanol/water, read-out: logD.

Where a SMILES comes first, the peptide text is derived from it.

The logD is lipophilicity at a set pH, counting ionised and neutral species. The efflux ratio is a quotient of directional permeabilities that is used to spot active efflux. Usually Papp stands for a coefficient for how fast a substance crosses the barrier. As usually defined, the Papp A→B is how fast a substance crosses the layer from the apical side. A word on the Papp B→A: it is how fast a substance crosses the layer from the basolateral side. In general, bioavailability refers to the share of a dose that reaches the circulation, judged against a reference dose that is usually intravenous.

Turning to `O=C(/C=C/c1ccc(O)c(O)c1)O[C@@H]1C[C@](O)(C(=O)O)C[C@@H](OC(=O)/C=C/c2ccc(O)c(O)c2)[C@H]1O`, in data set [1], the logD is -1.04. Further, the efflux ratio at 1 h, 500 µM in data set [2] turned out to be 5.4. In addition, the results for the Papp at 1 h, 500 µM in data set [3] and in data set [6] were 0.68 ×10⁻⁶ cm/s and 0.05 ×10⁻⁶ cm/s, respectively. For the same compound, the Papp A→B at 1 h, 500 µM in data set [4] was 0.14 ×10⁻⁶ cm/s. Besides, the Papp B→A at 1 h, 500 µM in data set [5] is 0.72 ×10⁻⁶ cm/s.
As for `CC(C)(C)S(=O)(=O)C[C@@H](Cc1ccccc1)C(=O)N[C@@H](Cc1cnc[nH]1)C(=O)N[C@@H](CC1CCCCC1)[C@@H](O)[C@@H](O)C1CC1`, the logD in data set [7] (setting [9]) was 2.75.
In data set [1], `COc1ccc(/C=C/C(=O)O)cc1OC` registered a logD of -1.01. Also, the efflux ratio at 1 h, 500 µM in data set [2] turned out to be 1.1. Also, the Papp A→B at 1 h, 500 µM in data set [4] is 19.9 ×10⁻⁶ cm/s. For the same compound, the Papp B→A at 1 h, 500 µM in data set [5] was 21.7 ×10⁻⁶ cm/s.
With `CSc1ccc2ncn(/C=C/C(=O)O)c(=O)c2c1`, the logD in data set [7] (setting [9]) is -1.05.
`COc1cc(/C=C/C(=O)O[C@@H]2C[C@](O)(C(=O)O)C[C@@H](O)[C@H]2O)ccc1O` yielded a logD in data set [1] of -2.79. Moreover, the efflux ratio at 1 h, 500 µM in data set [2] was 1.1. The Papp at 1 h, 500 µM in data set [3] was 1.7 ×10⁻⁶ cm/s; in data set [6], 0.31 ×10⁻⁶ cm/s. Further, the Papp A→B at 1 h, 500 µM in data set [4] worked out at 0.25 ×10⁻⁶ cm/s. Besides, the Papp B→A at 1 h, 500 µM in data set [5] was 0.28 ×10⁻⁶ cm/s.
With `C=CCc1ccccc1OCC(O)CNC(C)C` (centres undefined) [ALPRENOLOL], in data set [1], the logD turned out to be 1.08.
In the case of `Cc1c(N(C)C)c(=O)n(-c2ccccc2)n1C` [AMINOPYRINE], the bioavailability in data set [8] came out at 100%.
The compound `CC(=O)Oc1ccccc1C(=O)O` [ASPIRIN] returned a bioavailability in data set [8] of 100%.
`O=C(O)/C=C/c1ccc(O)c(O)c1` [CAFFEIC ACID]: the Papp A→B at 1 h, 500 µM in data set [4] is 1.4 ×10⁻⁶ cm/s. The Papp B→A at 1 h, 500 µM in data set [5] was determined as 1.7 ×10⁻⁶ cm/s.
In data set [1], `O=C(/C=C/c1ccc(O)c(O)c1)O[C@@H]1C[C@](O)(C(=O)O)C[C@@H](O)[C@H]1O` [CHLOROGENIC ACID] came in with a logD of -3.05. Moreover, the Papp at 1 h, 500 µM amounted to 0.77 ×10⁻⁶ cm/s in data set [3] and 0.25 ×10⁻⁶ cm/s in data set [6]. In addition, in data set [4], the Papp A→B at 1 h, 500 µM is 0.38 ×10⁻⁶ cm/s. The Papp B→A at 1 h, 500 µM in data set [5] came out at 0.33 ×10⁻⁶ cm/s.
On to `CN/C(=N/CCSCc1nc[nH]c1C)NC#N` [CIMETIDINE], for which, in data set [7] (setting [9]), the logD is -0.4.
Same read-out and setting: next, `OC[C@H]1OC(O)[C@H](O)[C@@H](O)[C@@H]1O` (some centres undefined) [DEXTROSE]: -2.83.
For the compound `CNC[C@H](O)c1ccc(O)c(O)c1` [EPINEPHRINE], in data set [7] (setting [9]), the logD was -2.59.
As to `CCOC(=O)C1=C(C)NC(C)=C(C(=O)OC)C1c1cccc(Cl)c1Cl` (centres undefined) [FELODIPINE], the logD in data set [7] (octanol/water) stood at 3.48.
With `COc1cc(/C=C/C(=O)O)ccc1O` [FERULATE], the logD in data set [1] is -1.19. The efflux ratio at 1 h, 500 µM in data set [2] is 1. Besides, the Papp at 1 h, 500 µM in data set [3] was 11.2 ×10⁻⁶ cm/s; in data set [6] it was 10.8 ×10⁻⁶ cm/s. Also, in data set [4], the Papp A→B at 1 h, 500 µM was determined as 10 ×10⁻⁶ cm/s. For the same compound, the Papp B→A at 1 h, 500 µM in data set [5] worked out at 10.2 ×10⁻⁶ cm/s.
For the compound `CC(C)n1c(/C=C/C(O)CC(O)CC(=O)O)c(-c2ccc(F)cc2)c2ccccc21` (centres undefined) [FLUVASTATIN], in data set [7] (setting [9]), the logD amounted to 1.09.
Same read-out and setting: next, `NCC(=O)N1CCC[C@H]1C(=O)O` [GLYCYL PROLINE] (H-Gly-Pro-OH): -3.32.
On the same count and under the same terms, in the case of `COC1=CC(=O)C[C@@H](C)[C@]12Oc1c(Cl)c(OC)cc(OC)c1C2=O` [GRISEOFULVIN] it was 2.47; in that of `N=C(N)NCC1COc2ccccc2O1` (centres undefined) [GUANOXAN], -0.83.
The compound `N[C@@H](Cc1ccc(O)c(O)c1)C(=O)O` [LEVODOPA] had a pH-dependent lipophilicity (logD) in data set [7] (octanol/water) of -1.22.
`OC[C@@H](O)[C@@H](O)[C@H](O)[C@H](O)CO` [MANNITOL]: the logD in data set [7] (setting [9]) is -3.1. Also, the bioavailability in data set [8] came out at 16%.
On to `COCCc1ccc(OCC(O)CNC(C)C)cc1` (centres undefined) [METOPROLOL], for which the log distribution coefficient (logD) in data set [1] was -0.24.
In the case of `COCC(=O)O[C@]1(CCN(C)CCCc2nc3ccccc3[nH]2)CCc2cc(F)ccc2[C@@H]1C(C)C` [MIBEFRADIL], the logD in data set [7] (octanol/water) is on record as 3.66.
On to `Cc1ccnc2c1NC(=O)c1cccnc1N2C1CC1` [NEVIRAPINE], for which the logD in data set [7] (setting [9]) was determined as 1.81. For the same compound, the bioavailability in data set [8] is more than 90%.
As for `O=C1NC(=O)C(c2ccccc2)(c2ccccc2)N1` [PHENYTOIN], the logD in data set [7] (setting [9]) was found to be 2.5.
On to `CN1C(C(=O)Nc2ccccn2)=C(O)c2ccccc2S1(=O)=O` [PIROXICAM], for which, in data set [7] (setting [9]), the logD was 0.
As for `CC(=O)Nc1ccc(OCC(O)CNC(C)C)cc1` (centres undefined) [PRACTOLOL], the logD in data set [7] (setting [9]) was -1.4.
For `COC(=O)c1ccccc1-c1c2ccc(=N)cc-2oc2cc(N)ccc12` [RHODAMINE123], the logD in data set [7] (setting [9]) was determined as 0.53.
For the compound `O=C(O)c1ccccc1O` [SALICYLIC ACID], the logD in data set [1] was -2.34; in data set [7] (setting [9]), -1.44. The same compound yielded a bioavailability in data set [8] of 100%.
With `CC(C)(C)NCC(O)COc1ccc(NC(=O)NC2CCCCC2)cc1` (centres undefined) [TALINOLOL], the logD in data set [7] (setting [9]) was found to be 1.1. In data set [8], this compound yielded a bioavailability of 55%.
Regarding `CC(=O)CC(c1ccccc1)c1c(O)c2ccccc2oc1=O` (centres undefined) [WARFARIN], the logD in data set [7] (setting [9]) is 0.9.
